In ChEMBL document CHEMBL4304751, “Discovery of Novel Pyrido-pyridazinone Derivatives as FER Tyrosine Kinase Inhibitors with Antitumor Activity” (ACS Med Chem Lett, 2019):
pIC50: −log10 of the molar value. Values after ≈ are worked out from the molar mass of the structure shown. Values belong to the molecule of their own block, whether it stands above or below them.

How the values were obtained:
[1] = target: T1, Tyrosine-protein kinase Fer (Homo sapiens, UniProt P16591)
Target sequence in this assay (P16591 whole entry, looked up, the tested form may be a part): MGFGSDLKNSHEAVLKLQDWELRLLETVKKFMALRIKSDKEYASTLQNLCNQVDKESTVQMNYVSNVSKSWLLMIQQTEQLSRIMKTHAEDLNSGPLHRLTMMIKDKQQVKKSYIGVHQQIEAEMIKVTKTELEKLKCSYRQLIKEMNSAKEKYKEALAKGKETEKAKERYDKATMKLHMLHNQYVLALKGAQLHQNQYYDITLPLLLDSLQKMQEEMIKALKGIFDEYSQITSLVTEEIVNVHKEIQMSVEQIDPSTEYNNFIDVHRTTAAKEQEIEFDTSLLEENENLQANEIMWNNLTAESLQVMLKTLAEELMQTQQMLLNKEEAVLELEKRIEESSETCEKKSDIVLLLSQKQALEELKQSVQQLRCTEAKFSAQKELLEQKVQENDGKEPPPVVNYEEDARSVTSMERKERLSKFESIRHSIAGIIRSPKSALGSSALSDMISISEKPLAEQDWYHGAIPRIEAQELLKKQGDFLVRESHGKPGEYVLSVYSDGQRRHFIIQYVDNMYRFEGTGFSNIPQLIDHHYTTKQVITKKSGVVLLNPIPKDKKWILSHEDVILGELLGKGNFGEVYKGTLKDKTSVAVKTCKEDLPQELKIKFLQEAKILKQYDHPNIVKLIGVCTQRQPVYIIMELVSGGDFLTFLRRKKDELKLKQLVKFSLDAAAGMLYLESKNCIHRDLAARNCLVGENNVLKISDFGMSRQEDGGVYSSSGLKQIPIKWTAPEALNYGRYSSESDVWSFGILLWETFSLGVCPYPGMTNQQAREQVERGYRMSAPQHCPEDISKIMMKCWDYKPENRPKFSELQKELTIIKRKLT

[2] = Toxicity in BALB/cAJcl nu/nu mouse allografted with mouse BA/F3 cells expressing myc/His-tagged ETV6-FER kinase domain (452 to 821 residues) assessed as change in body weight loss at 12.5 to 100 mg/kg, po administered once per day for 4 days starting from 6 days after tumor cell implantation and measured during compound dosing; type: organism-based; details: in vivo
[3] = target: High affinity nerve growth factor receptor (Homo sapiens) (UniProt P04629); assay: Inhibition of recombinant N-terminal GST-fusion protein tagged human TRKA cytoplasmic domain (436 to 790 residues) expressed in baculovirus expression system assessed as decrease in fluorescence labelled CSKtide phosphorylation at 200 nM by off-chip mobility shift assay relative to control
[4] = target: Serine/threonine-protein kinase Chk2 (Homo sapiens) (UniProt O96017); assay: Inhibition of recombinant N-terminal GST-fusion protein tagged human full length CHK2 (1 to 543 residues) expressed in baculovirus expression system assessed as decrease in fluorescence labelled CHKtide phosphorylation at 200 nM by off-chip mobility shift assay relative to control
[5] = Cmax in BALB/cAnNCrlCrlj mouse at 10 mg/kg, po administered via gavage after 24 hrs; type: ADME, organism-based; design: dose 10 mg/kg, route oral; details: in vivo
Procedure, shortened: (§1)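 Mouse pharmacokinetics: compound given orally at 10 mg/kg. Unbound plasma concentration is reported as a mean value after oral dosing.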

[6] = Total plasma clearance in BALB/cAnNCrlCrlj mouse at 1 mg/kg, iv after 24 hrs; type: ADME, organism-based
Procedure, shortened: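 Clearance measured after a single intravenous dose of 1 mg/kg in mice.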

[7] = AUC in BALB/cAnNCrlCrlj mouse at 10 mg/kg, po administered via gavage after 24 hrs; type: ADME, organism-based; design: time < 24 hr, dose 10 mg/kg, route oral; details: in vivo
Procedure, shortened: as §1

[8] = target: CDK2/Cyclin A2 (Homo sapiens) (UniProt P24941+P20248); assay: Inhibition of recombinant human full length N-terminal GST-tagged CDK2 (1 to 298 residues)/GST-tagged CyclinA2 (1 to 432 residues) expressed in baculovirus expression system assessed as decrease in fluorescence labelled modified histone H1 phosphorylation at 200 nM by off-chip mobility shift assay relative to control
Mus musculus = assay: Unbound plasma concentration in BALB/cAnNCrlCrlj mouse at 10 mg/kg, po administered via gavage after 24 hrs by non-compartmental analysis; type: ADME, organism-based; details: in vivo
Procedure, shortened: as §1

[9] = target: T1, Tyrosine-protein kinase Fer; assay: Inhibition of recombinant N-terminal GST-tagged human full length FER (1 to 822 residues) expressed in baculovirus expression system decrease in fluorescence labelled Srctide phosphorylation at 200 nM by off-chip mobility shift assay relative to control
Target sequence in this assay (P16591 whole entry, looked up, the tested form may be a part): as above

[10] = Solubility in FaSSIF; type: physicochemical
Procedure, shortened: (§2)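 Solubility expressed as μg/mL, measured in pH 6.8 buffer and in FaSSIF.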

BaF3 = assay: Antitumor activity against mouse BA/F3 cells expressing myc/His-tagged ETV6-FER kinase domain (452 to 821 residues) allografted in BALB/cAJcl nu/nu mouse assessed as decrease in tumor volume administered orally once per day for 4 days starting from 6 days after tumor cell implantation and measured during compound dosing; type: functional, cell-based
[11] = target: Mast/stem cell growth factor receptor Kit (Homo sapiens) (UniProt P10721); assay: Inhibition of recombinant N-terminal GST-fusion protein tagged human KIT cytoplasmic domain (544 to 976 residues) expressed in baculovirus expression system assessed as decrease in fluorescence labelled Srctide phosphorylation at 200 nM by off-chip mobility shift assay relative to control
[12] = Protein binding in BALB/c mouse serum at 10 ug/mL incubated for 4 hrs under shaking condition by LC/MS/MS analysis; type: ADME, cell-free; details: read-out: PPB
Procedure, shortened: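 Binding determined using serum samples from BALB/c mice.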

[13] = target: Proto-oncogene tyrosine-protein kinase ROS (Homo sapiens) (UniProt P08922); assay: Inhibition of recombinant N-terminal GST-fusion protein tagged human ROS1 cytoplasmic domain (1883 to 2347 residues) expressed in baculovirus expression system assessed as decrease in fluorescence labelled IRS1 phosphorylation at 200 nM by off-chip mobility shift assay relative to control
[14] = target: T1, Tyrosine-protein kinase Fer; assay: Inhibition of recombinant N-terminal His-tagged human FER (SH2 domain to C-terminal) expressed in Escherichia coli assessed as decrease in FL-Peptide22 substrate phosphorylation incubated for 90 mins
Target sequence in this assay (P16591 whole entry, the tested form may be a part): as the sequence (P16591 whole entry, looked up, the tested form may be a part) above

[15] = target: ALK tyrosine kinase receptor (Homo sapiens) (UniProt Q9UM73); assay: Inhibition of recombinant N-terminal GST-fusion protein tagged human ALK cytoplasmic domain (1058 to 1620 residues) expressed in baculovirus expression system assessed as decrease in fluorescence labelled Srctide phosphorylation at 200 nM by off-chip mobility shift assay relative to control
[16] = Metabolic stability in mouse liver microsomes assessed as parent compound remaining at 1 uM after 30 mins relative to control; type: ADME, Microsome; details: read-out: Stability
Procedure, shortened: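 Test compound at 1.0 μM incubated 30 min with mouse liver microsomes (1.0 mg/mL protein). The fraction of parent remaining is reported.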

[17] = Growth inhibition of mouse mock transfected BA/F3 cells assessed as decrease in cell viability after 3 days by luminescence based CellTiter-Glo assay; design: species or system BaF3
Procedure, shortened: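 Ba/F3 growth inhibition run as quadruplicate experiments. GI50 fitted with 95% confidence intervals.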

[18] = target: Protein-tyrosine kinase 2-beta (Homo sapiens) (UniProt Q14289); assay: Inhibition of recombinant N-terminal GST-fusion protein tagged human full length PYK2 (1 to 967 residues) expressed in baculovirus expression system assessed as decrease in fluorescence labelled Blk/Lyntide phosphorylation at 200 nM by off-chip mobility shift assay relative to control
[19] = Solubility in buffer at pH 6.8; type: physicochemical
Procedure, shortened: as §2

[20] = target: Mitogen-activated protein kinase kinase kinase 9 (Homo sapiens) (UniProt P80192); assay: Inhibition of recombinant N-terminal GST-fusion protein tagged human MLK1 catalytic domain (110 to 422 residues) expressed in baculovirus expression system assessed as decrease in GST-labelled MAP2K7 phosphorylation at 200 nM by HRP-labelled anti-rabbit antibody based ELISA method relative to control
[21] = target: T2, Testis-specific serine/threonine-protein kinase 1 (Homo sapiens) (UniProt Q9BXA7); assay: Inhibition of recombinant N-terminal GST fusion protein tagged human full length TSSK1 (1 to 367 residues) expressed in baculovirus expression system assessed as decrease in fluorescence labelled GS peptide phosphorylation at 200 nM by off-chip mobility shift assay relative to control
T2 sequence (whole entry): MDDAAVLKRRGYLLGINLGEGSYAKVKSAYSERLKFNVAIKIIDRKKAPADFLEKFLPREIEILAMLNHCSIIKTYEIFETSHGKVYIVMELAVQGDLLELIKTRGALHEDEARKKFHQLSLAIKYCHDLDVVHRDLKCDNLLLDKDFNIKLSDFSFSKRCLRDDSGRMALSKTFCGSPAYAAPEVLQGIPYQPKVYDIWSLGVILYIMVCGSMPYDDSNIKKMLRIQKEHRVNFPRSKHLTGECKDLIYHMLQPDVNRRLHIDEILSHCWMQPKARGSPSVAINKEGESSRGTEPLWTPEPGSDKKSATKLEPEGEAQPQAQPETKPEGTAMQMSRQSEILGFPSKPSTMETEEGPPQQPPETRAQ

[22] = Effective permeability of compound at 5 uM after 24 hrs at pH 7.4 by LC/MS/MS based PAMPA assay; type: ADME; details: read-out: Peff
[23] = target: Mitogen-activated protein kinase kinase kinase kinase 4 (Homo sapiens) (UniProt O95819); assay: Inhibition of recombinant N-terminal GST-fusion protein tagged human HGK catalytic domain (1 to 328 residues) expressed in baculovirus expression system assessed as decrease in fluorescence labelled Moesin-derived phosphorylation at 200 nM by off-chip mobility shift assay relative to control
[24] = target: Tyrosine-protein kinase SYK (Homo sapiens) (UniProt P43405); assay: Inhibition of recombinant N-terminal GST-fusion protein tagged human full length SYK (1 to 635 residues) expressed in baculovirus expression system assessed as decrease in fluorescence labelled Blk/Lyntide phosphorylation at 200 nM by off-chip mobility shift assay relative to control
[25] = target: Macrophage colony-stimulating factor 1 receptor (Homo sapiens) (UniProt P07333); assay: Inhibition of recombinant N-terminal GST-fusion protein tagged human FMS cytoplasmic domain (538 to 972 residues) expressed in baculovirus expression system assessed as decrease in fluorescence labelled Srctide phosphorylation at 200 nM by off-chip mobility shift assay relative to control
[26] = target: T3, Interleukin-1 receptor-associated kinase 4 (Homo sapiens) (UniProt Q9NWZ3); assay: Inhibition of recombinant N-terminal GST-fusion protein tagged human full length IRAK4 (1 to 460 residues) expressed in baculovirus expression system assessed as decrease in fluorescence labelled IRAK1 phosphorylation at 200 nM by off-chip mobility shift assay relative to control
T3 sequence (whole entry): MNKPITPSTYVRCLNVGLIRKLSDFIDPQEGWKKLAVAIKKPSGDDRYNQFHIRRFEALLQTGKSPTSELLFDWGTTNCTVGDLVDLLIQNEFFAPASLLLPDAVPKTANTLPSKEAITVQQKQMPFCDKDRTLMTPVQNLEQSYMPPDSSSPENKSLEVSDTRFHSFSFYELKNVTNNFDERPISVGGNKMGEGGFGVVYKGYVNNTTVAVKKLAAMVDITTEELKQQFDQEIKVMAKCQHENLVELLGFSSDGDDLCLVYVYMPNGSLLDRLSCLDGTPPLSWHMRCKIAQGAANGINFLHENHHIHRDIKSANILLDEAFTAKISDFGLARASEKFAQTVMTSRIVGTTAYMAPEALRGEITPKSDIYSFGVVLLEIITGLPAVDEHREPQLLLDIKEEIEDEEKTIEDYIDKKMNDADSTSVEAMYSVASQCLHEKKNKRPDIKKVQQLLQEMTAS

[27] = Oral bioavailability in BALB/cAnNCrlCrlj mouse at 10 mg/kg administered via gavage after 24 hrs; type: ADME, organism-based; details: in vivo
Procedure, shortened: as §1

[28] = target: Receptor-type tyrosine-protein kinase FLT3 (Homo sapiens) (UniProt P36888); assay: Inhibition of recombinant N-terminal GST-fusion protein tagged human FLT3 cytoplasmic domain (564 to 993 residues) expressed in baculovirus expression system assessed as decrease in fluorescence labelled Srctide phosphorylation at 200 nM by off-chip mobility shift assay relative to control
[29] = target: Tyrosine-protein kinase Fes/Fps (Homo sapiens) (UniProt P07332); assay: Inhibition of recombinant N-terminal GST fusion protein tagged human full length FES (1 to 413/416 to 822 residues) expressed in baculovirus expression system assessed as decrease in fluorescence labelled Srctide phosphorylation at 200 nM by off-chip mobility shift assay relative to control

Sequence of Receptor-type tyrosine-protein kinase FLT3 (Homo sapiens) (P36888 whole entry, the tested form may be a part): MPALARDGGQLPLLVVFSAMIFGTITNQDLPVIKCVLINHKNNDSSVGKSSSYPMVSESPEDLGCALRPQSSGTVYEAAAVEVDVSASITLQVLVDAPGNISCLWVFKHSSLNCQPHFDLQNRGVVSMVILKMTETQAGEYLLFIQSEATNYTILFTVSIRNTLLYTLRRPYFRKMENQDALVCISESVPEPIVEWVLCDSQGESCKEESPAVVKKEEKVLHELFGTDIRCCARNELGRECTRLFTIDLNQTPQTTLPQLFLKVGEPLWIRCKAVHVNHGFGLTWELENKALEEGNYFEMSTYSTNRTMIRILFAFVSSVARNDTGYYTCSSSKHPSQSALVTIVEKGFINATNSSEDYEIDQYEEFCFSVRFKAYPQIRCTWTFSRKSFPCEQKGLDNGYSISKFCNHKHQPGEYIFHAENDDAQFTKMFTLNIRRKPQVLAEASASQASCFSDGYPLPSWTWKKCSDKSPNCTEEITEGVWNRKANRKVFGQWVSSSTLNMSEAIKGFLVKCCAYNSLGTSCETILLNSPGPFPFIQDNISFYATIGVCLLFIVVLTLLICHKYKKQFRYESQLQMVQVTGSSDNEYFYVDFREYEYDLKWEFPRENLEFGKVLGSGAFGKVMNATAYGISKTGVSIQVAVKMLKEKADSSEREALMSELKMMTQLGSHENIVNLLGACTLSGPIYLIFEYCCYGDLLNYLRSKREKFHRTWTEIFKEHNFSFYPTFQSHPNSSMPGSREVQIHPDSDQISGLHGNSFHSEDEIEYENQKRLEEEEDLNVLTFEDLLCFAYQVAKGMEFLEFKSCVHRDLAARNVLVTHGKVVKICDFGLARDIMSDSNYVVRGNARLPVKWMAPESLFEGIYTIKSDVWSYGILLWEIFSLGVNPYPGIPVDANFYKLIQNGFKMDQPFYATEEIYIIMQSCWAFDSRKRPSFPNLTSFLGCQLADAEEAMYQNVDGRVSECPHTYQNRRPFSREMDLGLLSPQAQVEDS
Sequence of Protein-tyrosine kinase 2-beta (Homo sapiens) (Q14289 whole entry, looked up, the tested form may be a part): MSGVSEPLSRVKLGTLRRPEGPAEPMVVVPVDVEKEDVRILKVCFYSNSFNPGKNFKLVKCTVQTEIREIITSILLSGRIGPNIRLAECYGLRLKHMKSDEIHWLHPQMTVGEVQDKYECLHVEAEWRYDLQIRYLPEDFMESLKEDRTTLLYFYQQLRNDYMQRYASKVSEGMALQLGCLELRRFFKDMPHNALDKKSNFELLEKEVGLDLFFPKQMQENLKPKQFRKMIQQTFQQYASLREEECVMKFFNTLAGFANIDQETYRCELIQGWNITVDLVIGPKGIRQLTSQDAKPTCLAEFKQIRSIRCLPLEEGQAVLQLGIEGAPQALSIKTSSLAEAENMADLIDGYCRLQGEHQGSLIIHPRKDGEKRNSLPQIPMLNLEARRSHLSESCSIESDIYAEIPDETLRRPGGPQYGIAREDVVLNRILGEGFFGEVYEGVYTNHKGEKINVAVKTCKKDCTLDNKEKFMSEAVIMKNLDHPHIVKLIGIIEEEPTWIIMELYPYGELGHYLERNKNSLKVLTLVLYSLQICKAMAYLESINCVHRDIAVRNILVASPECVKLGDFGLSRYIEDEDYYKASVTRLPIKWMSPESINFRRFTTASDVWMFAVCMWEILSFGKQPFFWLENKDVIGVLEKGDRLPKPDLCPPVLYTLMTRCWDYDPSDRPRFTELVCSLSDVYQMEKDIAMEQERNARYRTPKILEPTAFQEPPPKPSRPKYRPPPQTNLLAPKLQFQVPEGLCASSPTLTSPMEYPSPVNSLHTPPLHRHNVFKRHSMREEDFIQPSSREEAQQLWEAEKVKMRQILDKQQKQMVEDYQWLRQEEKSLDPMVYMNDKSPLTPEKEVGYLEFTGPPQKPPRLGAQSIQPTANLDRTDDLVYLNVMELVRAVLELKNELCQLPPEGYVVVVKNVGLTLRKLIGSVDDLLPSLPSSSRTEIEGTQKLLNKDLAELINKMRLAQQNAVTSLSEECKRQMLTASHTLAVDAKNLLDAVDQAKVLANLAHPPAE
Sequence of High affinity nerve growth factor receptor (Homo sapiens) (P04629 33-796 limits assumed): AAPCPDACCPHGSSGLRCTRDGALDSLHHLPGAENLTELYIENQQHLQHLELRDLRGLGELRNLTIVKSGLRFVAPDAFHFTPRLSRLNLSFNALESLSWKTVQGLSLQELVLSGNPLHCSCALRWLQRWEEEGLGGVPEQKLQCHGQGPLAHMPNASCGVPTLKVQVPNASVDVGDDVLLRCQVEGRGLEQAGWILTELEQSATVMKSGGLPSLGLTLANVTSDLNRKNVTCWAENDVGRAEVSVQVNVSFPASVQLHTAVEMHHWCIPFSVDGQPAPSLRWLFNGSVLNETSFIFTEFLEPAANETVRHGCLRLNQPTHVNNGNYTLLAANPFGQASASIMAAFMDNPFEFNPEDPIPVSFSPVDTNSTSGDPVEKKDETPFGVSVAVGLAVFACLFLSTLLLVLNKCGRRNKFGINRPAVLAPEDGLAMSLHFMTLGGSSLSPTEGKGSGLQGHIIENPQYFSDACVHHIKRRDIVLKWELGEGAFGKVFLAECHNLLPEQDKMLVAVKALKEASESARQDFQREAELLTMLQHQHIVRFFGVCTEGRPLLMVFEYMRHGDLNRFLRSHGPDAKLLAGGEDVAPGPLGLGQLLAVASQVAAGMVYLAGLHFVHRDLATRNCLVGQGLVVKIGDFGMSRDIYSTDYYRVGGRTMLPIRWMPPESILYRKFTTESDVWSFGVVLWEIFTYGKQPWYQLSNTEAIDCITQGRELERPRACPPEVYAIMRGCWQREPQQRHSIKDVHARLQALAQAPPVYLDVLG
Sequence of Mast/stem cell growth factor receptor Kit (Homo sapiens) (P10721 whole entry, the tested form may be a part): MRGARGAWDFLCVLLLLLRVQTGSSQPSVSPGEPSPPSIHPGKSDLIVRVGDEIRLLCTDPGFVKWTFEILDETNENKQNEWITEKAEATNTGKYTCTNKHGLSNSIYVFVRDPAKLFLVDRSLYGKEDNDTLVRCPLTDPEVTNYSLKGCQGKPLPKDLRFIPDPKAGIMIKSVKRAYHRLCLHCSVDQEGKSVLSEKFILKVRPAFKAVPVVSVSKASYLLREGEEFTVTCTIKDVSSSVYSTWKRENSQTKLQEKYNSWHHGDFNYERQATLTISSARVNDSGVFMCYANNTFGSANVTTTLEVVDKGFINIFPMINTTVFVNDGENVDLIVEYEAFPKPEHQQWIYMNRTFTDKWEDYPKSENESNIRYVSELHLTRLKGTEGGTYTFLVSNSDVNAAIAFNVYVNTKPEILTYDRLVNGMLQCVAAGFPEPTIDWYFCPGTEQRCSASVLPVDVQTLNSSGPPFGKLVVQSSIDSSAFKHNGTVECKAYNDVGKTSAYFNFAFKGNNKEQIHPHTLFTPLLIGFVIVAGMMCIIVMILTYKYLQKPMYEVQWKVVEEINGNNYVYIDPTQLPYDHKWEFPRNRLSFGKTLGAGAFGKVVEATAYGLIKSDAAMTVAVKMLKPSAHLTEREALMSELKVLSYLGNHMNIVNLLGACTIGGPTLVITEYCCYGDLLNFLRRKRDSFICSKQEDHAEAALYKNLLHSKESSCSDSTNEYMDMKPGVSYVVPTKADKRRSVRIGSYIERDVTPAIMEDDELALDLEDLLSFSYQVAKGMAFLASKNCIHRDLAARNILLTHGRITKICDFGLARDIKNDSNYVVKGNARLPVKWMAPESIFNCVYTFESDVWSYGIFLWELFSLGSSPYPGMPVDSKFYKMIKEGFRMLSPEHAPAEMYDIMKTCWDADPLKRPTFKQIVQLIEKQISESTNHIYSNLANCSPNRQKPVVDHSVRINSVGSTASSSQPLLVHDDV

Compound: Cc1cccc(Nc2nc(N[C@@H]3CCCC[C@@H]3N)c(C#N)c3cn[nH]c(=O)c23)c1
GI50 [1]: 1.9 nM | Activity [2]: Non-Toxic | inhibition [3]: > 90% | inhibition [4]: > 90% | Cmax [5]: 360 ng/mL | clearance [6]: 12 mL/min/kg | AUC at 24 h [7]: 4800 ng·h/mL | inhibition [8]: > 90% | Cp(f) (Mus musculus): 3.1 nM | inhibition [9]: > 90% | solubility [10]: 2.1 µg/mL (≈ 5.39 µM) | Activity (BaF3): Dose-dependent effect | inhibition [11]: > 90% | fraction unbound at 4 h, 10 ug/mL [12]: 0.01 | inhibition [13]: > 90% | pIC50 [14]: 9.31 | inhibition [15]: > 90% | remaining at 0.5 h, 1 µM [16]: 96% | GI50 at 72 h [17]: 220 nM | inhibition [18]: > 90% | solubility [19]: 0.9 µg/mL (≈ 2.31 µM) | inhibition [20]: > 90% | inhibition [21]: > 90% | Papp at 24 h, 5 µM [22]: > 50 ×10⁻⁶ cm/s | inhibition [23]: > 90% | inhibition [24]: > 90% | inhibition [25]: > 90% | inhibition [26]: > 90% | bioavailability [27]: 34% | inhibition [28]: > 90% | inhibition [29]: > 90%

pIC50 [14]: < 5.89
Compound: Cc1cccc(-n2c(=O)[nH]c3cc(C#N)c(N[C@@H]4CCCC[C@@H]4N)nc32)c1

pIC50 [14]: < 5.40
Compound: N#Cc1cc(C(N)=O)c(N)nc1N[C@@H]1CCCC[C@@H]1N

pIC50 [14]: < 5.40
Compound: Cc1cccc(Nc2ccc(C#N)c(N[C@@H]3CCCC[C@@H]3N)n2)c1

Compound: Cc1cccc(Nc2nc(NC3CCCCC3N)cc3c2C(=O)NCC3)c1 (racemic)
GI50 at 72 h [17]: 4300 nM

Compound: Cc1cccc(Nc2nc(NC3CCCCC3N)cc3cc[nH]c(=O)c23)c1 (racemic)
GI50 at 72 h [17]: 1920 nM

GI50 [1]: > 4000 nM | pIC50 [14]: < 5.40
Compound: N#Cc1cc2c(N)nn(Cc3ccccc3)c2nc1NC1CCCCC1N (racemic)
GI50 at 72 h [17]: > 5000 nM

Cmax [5]: 420 ng/mL | clearance [6]: 12 mL/min/kg | AUC at 24 h [7]: 2400 ng·h/mL | solubility [10]: 49 µg/mL (≈ 134 µM) | fraction unbound at 4 h, 10 ug/mL [12]: 0.01 | remaining at 0.5 h, 1 µM [16]: 100% | solubility [19]: 35 µg/mL (≈ 96 µM) | Papp at 24 h, 5 µM [22]: 16 ×10⁻⁶ cm/s | bioavailability [27]: 17%
Compound: Cc1cccc(Nc2nc(N[C@@H]3CCCC[C@@H]3N)c(C#N)cc2C(N)=O)c1

Compound: Cc1cccc(Nc2nc(NC3CCCCC3N)cc3cn[nH]c(=O)c23)c1 (racemic)
GI50 at 72 h [17]: 1500 nM

Compound: Cc1cccc(Nc2nc(NC3CCCCC3N)c(Cl)c3cn[nH]c(=O)c23)c1 (racemic)
GI50 at 72 h [17]: 1500 nM

pIC50 [14]: < 5.40
Compound: Cc1cccc(Cc2nc(N[C@@H]3CCCC[C@@H]3N)c(C#N)cc2C(N)=O)c1
